PfM18AAP inh-1: PfM18AAP enzyme inhibition; AID 1822; inhibition, % at 7.35 µM; recombinant PfM18AAP, H-Glu-NHMec fluorogenic cleavage; 1.2% of 290,000 active;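 active = inhibition above the campaign mean inhibition over all tested compounds plus 3 SD, cut at about 28% in these data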;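 also: 0% = plate median of test compound wells and 100% = 2 mM ZnCl2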
Rtt109 Vps75: inhibitors of Candida albicans Rtt109/Vps75 histone acetyltransferase; 0.16% of 330,000 active; AID 540336; inhibition, % at 34.9 µM; purified Rtt109/Vps75, ThioGlo CoA-SH fluorescence, 4 h; Q5AAJ8;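 active = inhibition of at least 50% in every replicate; inconclusive = best replicate reaches 50% inhibition but some replicates fall short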
Target sequence (Q5AAJ8 whole entry, looked up): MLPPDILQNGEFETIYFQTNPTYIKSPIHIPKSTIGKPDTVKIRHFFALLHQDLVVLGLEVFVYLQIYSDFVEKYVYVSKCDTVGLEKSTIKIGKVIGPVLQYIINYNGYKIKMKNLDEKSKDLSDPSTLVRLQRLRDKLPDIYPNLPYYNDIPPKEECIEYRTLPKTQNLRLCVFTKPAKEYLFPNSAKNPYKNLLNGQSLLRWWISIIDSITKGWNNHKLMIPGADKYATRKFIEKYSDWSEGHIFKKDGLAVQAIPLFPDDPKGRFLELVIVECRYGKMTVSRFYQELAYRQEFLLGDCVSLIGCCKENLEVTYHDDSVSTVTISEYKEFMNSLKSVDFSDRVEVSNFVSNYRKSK
HDAC3 inh: inhibitors of human histone deacetylase 3. inhibition, % at 8.3 µM. O15379. recombinant HDAC3, fluorogenic peptide/trypsin coupled, fluorescence. 0.15% of 320,000 active; in the data active = inhibition above about 26%, passing the limit was not always enough; inconclusive = no clear call, values can overlap the other calls
FAS-TE inh: FAS thioesterase (human) inhibition | P49327 | recombinant FAS-TE, OMFH fluorogenic substrate, fluorescence endpoint | inhibition, % at 15 µM | 0.67% of 360,000 active;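 active = compounds whose normalised, plate-corrected inhibition of enzyme fluorescence in the single-dose primary screen is 50% or more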;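 also: 0% = DMSO with enzyme and 100% = substrate without enzyme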
ALR H2O2 inh: inhibitors of human sulfhydryl oxidase ALR; P55789; purified ALR, DTT oxidation, H2O2 HRP-luminol luminescence; inhibition, % (test concentration not listed); 3.8% of 290,000 active;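 active = mean replicate inhibition above about 79%, with every replicate also reaching it, limit read from the data; inconclusive = only one of the two criteria met; inactive = mean below limit and not every replicate reaching it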
UCH37 inh: inhibitors of human deubiquitinating enzyme UCH37. purified proteasome/UCH37, Ub-AMC cleavage fluorescence. inhibition, % (no concentration beside the values). 0.33% of 330,000 active;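 active = mean inhibition over replicate wells above about 20%, limit read from the data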;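 also: 0% = compound-free wells with enzyme and 100% = wells lacking proteasome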
Target sequence (Q9Y5K5 whole entry, looked up): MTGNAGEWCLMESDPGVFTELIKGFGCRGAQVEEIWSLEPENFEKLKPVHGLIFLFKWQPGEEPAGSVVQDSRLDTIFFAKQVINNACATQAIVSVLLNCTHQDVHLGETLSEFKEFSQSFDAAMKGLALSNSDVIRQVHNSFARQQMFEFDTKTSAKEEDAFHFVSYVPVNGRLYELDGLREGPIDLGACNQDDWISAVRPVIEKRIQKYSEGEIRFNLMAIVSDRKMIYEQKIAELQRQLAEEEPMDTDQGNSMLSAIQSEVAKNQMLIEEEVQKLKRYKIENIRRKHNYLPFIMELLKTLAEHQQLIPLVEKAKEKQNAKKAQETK
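Material: Human UCH37 enzyme supplied as purified proteasome complex | Schedule: 30 min compound-proteasome preincubation then 25 min substrate reaction, room temperature | Detection: AMC fluorescence from Ub-AMC cleavage, excitation 355 nm, emission 460 nm | Benchmarks: Wells without proteasome as full block, compound-free enzyme plus substrate as uninhibited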
PfM18AAP inh-2: confirmation of Plasmodium falciparum M18 aspartyl aminopeptidase inhibitors; shares compounds with PfM18AAP inh-1; recombinant PfM18AAP, H-Glu-NHMec fluorogenic cleavage; inhibition, % at 7.35 µM; 28% of 2,400 active; AID 2170;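 active = mean inhibition over replicate wells above the hit cutoff set for the earlier primary screen, cut at about 29% in these data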;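 also: 0% = median of test compound wells and 100% = 2 mM ZnCl2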
CTSL1 confirm: Cathepsin L (human) inhibition, confirmation; purified cathepsin L1, Z-Leu-Arg-MCA fluorescence; shares compounds with PfM18AAP inh-1; 2,400 tested, under 10 active; inhibition, % at 5.96 µM;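 active = average inhibition across replicates above the hit cutoff set in the earlier primary screen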;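 also: 0% = median of test compound wells and 100% = Z-Phe-Ala-diazomethylketone 1 µM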
* = called active by the depositor. Shown are actives, neighbours in structure and some others; about 4.6% of the full set was active somewhere.

CCN(CCCNC(=O)c1ccc(N2CCCC2=O)cc1)c1cccc(C)c1 was read as PfM18AAP inh-1 41.0*, Rtt109 Vps75 1.6, HDAC3 inh -0.9, FAS-TE inh 0.0, ALR H2O2 inh 90.3*, UCH37 inh 1.5, PfM18AAP inh-2 -17.1 and CTSL1 confirm 1.8.
For O=C(CCCOc1ccc(Cl)cc1Cl)NN=Cc1ccccc1 the results were UCH37 inh 3.3.
CC1CN(Cc2nc3c(c(=O)n(C)c(=O)n3C)n2CC(=O)c2ccccc2)CC(C)O1 (stereo unspecified) was read as PfM18AAP inh-1 -8.8, Rtt109 Vps75 11.3, HDAC3 inh 2.3, FAS-TE inh -3.2, ALR H2O2 inh -6.8 and UCH37 inh 2.7.
For S=c1[nH]nc(C2CCCCC2)n1N=Cc1ccc(Br)cc1 the results were UCH37 inh -0.7.
Screening CCOCCCn1c(=O)c2ccccc2n2c(=S)[nH]nc12 returned PfM18AAP inh-1 46.0*, Rtt109 Vps75 1.8, HDAC3 inh 19.7, FAS-TE inh -3.3, UCH37 inh 5.2, PfM18AAP inh-2 21.9 and CTSL1 confirm -2.6.
Screening Cn1cnnc1SCC(=O)c1ccc(O)c(O)c1 returned PfM18AAP inh-1 53.3*, Rtt109 Vps75 -0.7, HDAC3 inh 0.0, FAS-TE inh -8.5, ALR H2O2 inh 99.1*, UCH37 inh 9.6, PfM18AAP inh-2 34.9* and CTSL1 confirm 2.8.
For Cc1ccc(C(=O)NCCCNC(=O)c2ccco2)cc1 the results were PfM18AAP inh-1 -4.7, Rtt109 Vps75 1.8, HDAC3 inh -1.7, FAS-TE inh -4.0, ALR H2O2 inh -13.1 and UCH37 inh 0.6.
O=C(CNC(=O)c1ccc2c(c1)OCCO2)NN=Cc1ccc([N+](=O)[O-])cc1 was read as UCH37 inh 3.5.
`OC(CNCC1CCCO1)COc1ccc(OCC(O)CNCC2CCCO2)cc1` (stereo unspecified) gave PfM18AAP inh-1 2.2, Rtt109 Vps75 -5.3, HDAC3 inh -0.7, FAS-TE inh -7.5, ALR H2O2 inh -0.7 and UCH37 inh 3.8.
Screening COc1cc(/C=N/Nc2ccc([N+](=O)[O-])cn2)cc(OC)c1O returned PfM18AAP inh-1 37.6*, Rtt109 Vps75 -6.1, HDAC3 inh 19.5, FAS-TE inh 3.9, ALR H2O2 inh 99.5*, PfM18AAP inh-2 -9.8 and CTSL1 confirm 0.3.
`Cc1nnc(N/N=C/c2cccc(OCc3ccc(Cl)c(Cl)c3)c2)n1N` gave PfM18AAP inh-1 49.1*, Rtt109 Vps75 20.7, HDAC3 inh -2.0, FAS-TE inh 21.3, ALR H2O2 inh -8.7, PfM18AAP inh-2 -36.9 and CTSL1 confirm 4.4.
For Oc1c(C(c2ccc(F)cc2)N2CCc3ccccc3C2)sc2ncnn12 (stereo unspecified) the results were PfM18AAP inh-1 53.3*, Rtt109 Vps75 0.6, HDAC3 inh 11.0, FAS-TE inh -53.4, ALR H2O2 inh 4.3, UCH37 inh 1.4, PfM18AAP inh-2 25.3 and CTSL1 confirm -4.7.
For COc1ccc(/C=N/Nc2nn3cnnc3c3ccccc23)cc1 the results were PfM18AAP inh-1 37.5*, Rtt109 Vps75 2.2, HDAC3 inh 6.4, FAS-TE inh -0.2, ALR H2O2 inh 1.5, PfM18AAP inh-2 -47.6 and CTSL1 confirm 3.4.
Screening Cc1ccc(C(=O)NN=Cc2cc(C)n(-c3ccc(Br)cc3)c2C)cc1[N+](=O)[O-] returned UCH37 inh 0.1.
Screening CC1(C)CC(NC(=O)C23CCC(C)(C(=NO)C2)C3(C)C)CC(C)(C)N1 (stereo unspecified) returned UCH37 inh 4.1.
Screening O=C(NNc1nc2cc3c(cc2s1)OCO3)c1ccccc1 returned PfM18AAP inh-1 47.9*, Rtt109 Vps75 12.0, HDAC3 inh 2.6, FAS-TE inh -4.5, ALR H2O2 inh 99.3*, UCH37 inh 5.9, PfM18AAP inh-2 24.1 and CTSL1 confirm -4.9.
Screening OCCN1CCN(C(=S)c2ccc(Cl)c(Cl)c2)CC1 returned PfM18AAP inh-1 49.2*, Rtt109 Vps75 0.6, HDAC3 inh 9.1, FAS-TE inh -4.2, UCH37 inh 11.5, PfM18AAP inh-2 4.5 and CTSL1 confirm -4.6.
`O=C1CCC(=O)N1c1ccccc1` gave PfM18AAP inh-1 -0.7, Rtt109 Vps75 -5.4, HDAC3 inh -6.2, FAS-TE inh -3.5, ALR H2O2 inh 3.1 and UCH37 inh 4.7.
For COc1ccc(C(=O)NCC(=O)NN=Cc2ccc([N+](=O)[O-])s2)cc1OC the results were UCH37 inh 12.6.
Screening COc1ccc(S(=O)(=O)Nc2ccc(O)c(Sc3ncn[nH]3)c2)cc1 returned PfM18AAP inh-1 53.9*, Rtt109 Vps75 2.3, HDAC3 inh 0.8, FAS-TE inh -24.3, UCH37 inh 1.8, PfM18AAP inh-2 40.5* and CTSL1 confirm 1.8.
`COc1cc(C(C[N+](=O)[O-])c2c(C)cc3ccccn23)ccc1O` (stereo unspecified) gave PfM18AAP inh-1 40.2*, Rtt109 Vps75 4.0, HDAC3 inh 1.9, FAS-TE inh -2.0, ALR H2O2 inh 23.9, UCH37 inh -12.3, PfM18AAP inh-2 -13.4 and CTSL1 confirm 0.4.
For Cc1nn(-c2ccccc2)c2c1C(c1ccc([N+](=O)[O-])cc1)C(C#N)=C(N)O2 (stereo unspecified) the results were PfM18AAP inh-1 27.7, Rtt109 Vps75 1.8, HDAC3 inh 0.7, FAS-TE inh 11.7, ALR H2O2 inh 38.0, UCH37 inh 1.1, PfM18AAP inh-2 0.5 and CTSL1 confirm -1.0.
For Cc1cccc(-n2c(Cc3ccccc3)n[nH]c2=S)c1 the results were PfM18AAP inh-1 33.8*, Rtt109 Vps75 24.9, HDAC3 inh 8.9, FAS-TE inh -2.3, ALR H2O2 inh 5.2, UCH37 inh 2.5, PfM18AAP inh-2 -5.0 and CTSL1 confirm -13.2.
For O=C(CN1CCN(c2ccccc2F)CC1)c1ccc(O)c(O)c1 the results were PfM18AAP inh-1 59.8*, Rtt109 Vps75 -7.2, HDAC3 inh 2.0, FAS-TE inh -1.9, ALR H2O2 inh 99.0*, UCH37 inh 7.0, PfM18AAP inh-2 37.1* and CTSL1 confirm 2.3.
For CCCCn1c(SCC(=O)c2ccc(O)c(O)c2)nc2ccsc2c1=O the results were PfM18AAP inh-1 37.4*, Rtt109 Vps75 4.2, HDAC3 inh 6.1, FAS-TE inh 20.2, UCH37 inh 4.1, PfM18AAP inh-2 27.6 and CTSL1 confirm 3.9.
Screening O=C(NN=Cc1ccc(Cl)cc1Cl)c1ccc2nc[nH]c2c1 returned UCH37 inh 3.8.
`C[C@]12C(=O)N(c3ccc(Br)cc3)C(=O)N1[C@@H]1c3ccccc3OC[C@@H]1[C@H]2c1ccccc1` gave PfM18AAP inh-1 -1.6, Rtt109 Vps75 1.6, HDAC3 inh -14.8, FAS-TE inh 47.3, ALR H2O2 inh -3.3 and UCH37 inh 1.7.
Screening Cc1nnc(SCC(=O)NNC(=O)CC#N)[nH]c1=O returned PfM18AAP inh-1 42.7*, Rtt109 Vps75 -15.9, HDAC3 inh 3.2, FAS-TE inh -4.6, ALR H2O2 inh -5.2, UCH37 inh 2.7, PfM18AAP inh-2 27.6 and CTSL1 confirm 3.9.
Screening CCN(CC)c1ccc(C=NN2CCN(Cc3ccccc3)CC2)c(O)c1 returned UCH37 inh 6.7.

Source: PubChem BioAssay
